Data on one compound can be found in ChEMBL document CHEMBL4368918, “Structure-Based Design of Inhibitors Selective for Human Proteasome β2c or β2i Subunits” (J Med Chem, 2019).

pIC50: −log10 of the molar value. Calls of active or inactive are those of the source. No cut-off for these calls is given here. Bounds are passed on as bounds.

As a reminder, the pIC50 is the negative decadic logarithm of the IC50, by convention in mol/L. Read a low pIC50 as a large IC50.

One assay has as its target T1, Proteasome subunit beta type-10 (Homo sapiens) (UniProt P40306).
T1 sequence (whole entry): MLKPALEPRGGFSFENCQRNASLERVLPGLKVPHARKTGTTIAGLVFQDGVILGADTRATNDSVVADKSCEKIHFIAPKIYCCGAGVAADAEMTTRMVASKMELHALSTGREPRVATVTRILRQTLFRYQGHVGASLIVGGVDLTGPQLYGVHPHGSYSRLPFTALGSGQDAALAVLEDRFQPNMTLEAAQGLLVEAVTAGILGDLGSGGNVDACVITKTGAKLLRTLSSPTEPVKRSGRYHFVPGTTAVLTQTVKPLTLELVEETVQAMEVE
The assay is described as follows: Inhibition of Morp-Ala-Tyr(O-C2H4-BODIPY(FL))-1-DecAla-EK binding to 20S immunoproteasome beta 2 in human Raji cell lysates at 1 uM in presence of 3-probe mixture by competitive ABPP assay. Type of assay: subcellular. The conditions noted are these: Lysate.
As to `CC(C)C[C@H](NC(=O)[C@H](Cc1ccccc1)N=[N+]=[N-])C(=O)N[C@@H](CC(C)C)C(=O)N[C@H](/C=C/S(C)(=O)=O)Cc1ccc(CN)cc1`, the inhibition entry is “Active”.

A further assay concerns the target T1, Proteasome subunit beta type-10 (Homo sapiens). Nature of the assay: Inhibition of Morp-Ala-Tyr(O-C2H4-BODIPY(FL))-1-DecAla-EK binding to immunoproteasome beta 2 in human Raji cell lysates at 0.1 uM by competitive ABPP assay. The conditions noted are these: Lysate. Type of assay: subcellular. The essentials: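 Raji lysate was preincubated with inhibitor, then labeled with the BODIPY(FL) probe alone. β2i labeling was read by in-gel fluorescence at Cy2 settings after SDS-PAGE.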
`CC(C)C[C@H](NC(=O)[C@H](Cc1ccccc1)N=[N+]=[N-])C(=O)N[C@@H](CC(C)C)C(=O)N[C@H](/C=C/S(C)(=O)=O)Cc1ccc(CN)cc1`: the inhibition result was “Active”.

The target in a further assay is T2, Proteasome subunit beta type-9 (Homo sapiens, UniProt P28065).
T2 sequence (P28065 whole entry): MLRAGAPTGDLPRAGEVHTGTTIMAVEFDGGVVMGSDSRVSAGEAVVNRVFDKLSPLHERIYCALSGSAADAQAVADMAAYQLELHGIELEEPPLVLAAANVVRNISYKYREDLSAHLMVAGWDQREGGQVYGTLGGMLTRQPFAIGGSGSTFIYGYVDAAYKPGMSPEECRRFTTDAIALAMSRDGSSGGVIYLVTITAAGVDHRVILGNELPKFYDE
Nature of the assay: Inhibition of 20S immunoproteasome beta 1 in human RPMI8226 cell lysates after 1 hr by coomassie brilliant blue staining-based fluorescence assay. In kind it is subcellular, Lysate.
Settings: not given
The essentials: (§1)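 Living RPMI-8226 cells were grown in RPMI-1640 with 10% FCS. Cells at (5–8)×10⁵ cells/mL were exposed to inhibitor for 1 h at 37 °C, washed in PBS and lysed on ice for 1 h in digitonin/ATP buffer. Residual activity was read by cocktail-ABP labeling, SDS-PAGE and fluorescence densitometry relative to mock, with Coomassie staining correcting for loading. IC50 came from three independent experiments.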
Consider `CC(C)C[C@H](NC(=O)[C@H](Cc1ccccc1)N=[N+]=[N-])C(=O)N[C@@H](CC(C)C)C(=O)N[C@H](/C=C/S(C)(=O)=O)Cc1ccc(CN)cc1`, for which the negative logarithm of the IC50 (pIC50) is less than 5.00.

Another assay deals with T3, Proteasome subunit beta type-10 (Homo sapiens, UniProt P40306).
T3 sequence (P40306 whole entry): T1 sequence (whole entry)
Nature of the assay: Inhibition of 20S immunoproteasome beta 2 in human RPMI8226 cell lysates after 1 hr by coomassie brilliant blue staining-based fluorescence assay.
Settings: not given
In kind it is subcellular, Lysate.
As for `CC(C)C[C@H](NC(=O)[C@H](Cc1ccccc1)N=[N+]=[N-])C(=O)N[C@@H](CC(C)C)C(=O)N[C@H](/C=C/S(C)(=O)=O)Cc1ccc(CN)cc1`, the negative logarithm of the IC50 (pIC50) is 6.39.

In a further assay the target is T4, Proteasome subunit beta type-8 (Homo sapiens, UniProt P28062).
T4 sequence (P28062 whole entry): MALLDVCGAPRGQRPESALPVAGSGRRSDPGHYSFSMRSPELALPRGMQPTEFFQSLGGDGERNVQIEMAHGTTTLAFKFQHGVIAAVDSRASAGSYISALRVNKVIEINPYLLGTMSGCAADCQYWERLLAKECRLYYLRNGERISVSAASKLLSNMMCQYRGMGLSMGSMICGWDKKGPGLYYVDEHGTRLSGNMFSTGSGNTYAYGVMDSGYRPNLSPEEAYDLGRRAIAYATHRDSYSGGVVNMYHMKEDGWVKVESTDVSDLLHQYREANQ
The assay is described as follows: Inhibition of 20S immunoproteasome beta 5 in human RPMI8226 cell lysates after 1 hr by coomassie brilliant blue staining-based fluorescence assay. In kind it is subcellular, Lysate.
Settings: not given
An outline of the steps:
as §1
On to `CC(C)C[C@H](NC(=O)[C@H](Cc1ccccc1)N=[N+]=[N-])C(=O)N[C@@H](CC(C)C)C(=O)N[C@H](/C=C/S(C)(=O)=O)Cc1ccc(CN)cc1`, for which the negative-log IC50 (pIC50) is less than 5.00.

The target of a further assay is Proteasome Macropain subunit (Homo sapiens) (UniProt P49721). The conditions noted are these: Raji, Lysate, 1 uM.
For the compound `CC(C)C[C@H](NC(=O)[C@H](Cc1ccccc1)N=[N+]=[N-])C(=O)N[C@@H](CC(C)C)C(=O)N[C@H](/C=C/S(C)(=O)=O)Cc1ccc(CN)cc1`, the inhibition entry was “Active”.

In another assay the target is T3, Proteasome subunit beta type-10. The assay is described as follows: Inhibition of 20S immunoproteasome beta 2 in human Raji cell lysates after 1 hr by competitive ABPP assay. Type of assay: subcellular, Lysate.
Settings: not given
`CC(C)C[C@H](NC(=O)[C@H](Cc1ccccc1)N=[N+]=[N-])C(=O)N[C@@H](CC(C)C)C(=O)N[C@H](/C=C/S(C)(=O)=O)Cc1ccc(CN)cc1`: the negative-log IC50 (pIC50) was 7.70.

The target of a further assay is T4, Proteasome subunit beta type-8. The assay is described as follows: Inhibition of 20S immunoproteasome beta 5 in human Raji cell lysates after 1 hr by competitive ABPP assay.
Settings: not given
Type of assay: subcellular, Lysate.
`CC(C)C[C@H](NC(=O)[C@H](Cc1ccccc1)N=[N+]=[N-])C(=O)N[C@@H](CC(C)C)C(=O)N[C@H](/C=C/S(C)(=O)=O)Cc1ccc(CN)cc1` gave a pIC50 of 5.93.
